Reference: ChEMBL document CHEMBL1156178, “Discovery of novel 6,6-heterocycles as transient receptor potential vanilloid (TRPV1) antagonists” (J Med Chem, 2010)
Values after ≈ are worked out from the molar mass of the structure shown.

Legend:
[1] = molecular target: Transient receptor potential cation channel subfamily V member 1 (Rattus norvegicus, UniProt O35433); assay: Inhibition of rat TRPV1
[2] = molecular target: Transient receptor potential cation channel subfamily V member 1 (Homo sapiens, UniProt Q8NER1); assay: Antagonist activity at human recombinant TRPV1 expressed in HEK293 cells assessed as inhibition of capsaicin-induced calcium mobilization by FLIPR assay
[3] = Solubility in 0.1 N HCL after 4 hrs by HPLC/MS analysis; assay type: physicochemical
[4] = Metabolic stability in rat liver microsomes assessed as compound remaining at 1 uM after 10 mins by LCMS analysis; assay type: ADME, Microsome; conditions: read-out: Activity
Summary of the method: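 Compound (1 μM) incubated at 37 °C with 0.5 mg/mL male pooled rat liver microsomes; NADPH added to start the reaction. Aliquots were taken at 0 and 10 min and quenched into ice-cold acetonitrile with internal standard, then centrifuged. Parent was monitored as the M+1 ion by ESI-LCMS in selected-ion mode. Percent remaining was taken as the 10 min/0 min signal ratio, corrected by internal-standard recovery.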

[5] = Half life in rat at […], iv and 10 mg/kg, po; assay type: ADME, organism-based; conditions: in vivo
[6] = Clearance in rat at […], iv and 10 mg/kg, po; assay type: ADME, organism-based; conditions: in vivo
[7] = Oral bioavailability in rat at 10 mg/kg; assay type: ADME, organism-based; conditions: in vivo
[8] = Tmax in rat at […], iv and 10 mg/kg, po; assay type: ADME, organism-based; conditions: in vivo
[9] = Volume of distribution in rat at […], iv and 10 mg/kg, po; assay type: ADME, organism-based; conditions: in vivo
MDR1 = assay: Apparent permeability across pig LLC-PK1 cells expressing MDR1; assay type: ADME, cell-based, Sus scrofa
Rattus norvegicus = species: Rattus norvegicus; assay: Analgesic activity against carrageenan-induced thermal hyperalgesia in rat; assay type: functional; conditions: read-out: MED
[10] = Half life in rat at 2.7 mg/kg, iv and 2 mg/kg, po; assay type: ADME, organism-based; conditions: in vivo

Sequence of Transient receptor potential cation channel subfamily V member 1 (Homo sapiens, UniProt Q8NER1) (Q8NER1 whole entry): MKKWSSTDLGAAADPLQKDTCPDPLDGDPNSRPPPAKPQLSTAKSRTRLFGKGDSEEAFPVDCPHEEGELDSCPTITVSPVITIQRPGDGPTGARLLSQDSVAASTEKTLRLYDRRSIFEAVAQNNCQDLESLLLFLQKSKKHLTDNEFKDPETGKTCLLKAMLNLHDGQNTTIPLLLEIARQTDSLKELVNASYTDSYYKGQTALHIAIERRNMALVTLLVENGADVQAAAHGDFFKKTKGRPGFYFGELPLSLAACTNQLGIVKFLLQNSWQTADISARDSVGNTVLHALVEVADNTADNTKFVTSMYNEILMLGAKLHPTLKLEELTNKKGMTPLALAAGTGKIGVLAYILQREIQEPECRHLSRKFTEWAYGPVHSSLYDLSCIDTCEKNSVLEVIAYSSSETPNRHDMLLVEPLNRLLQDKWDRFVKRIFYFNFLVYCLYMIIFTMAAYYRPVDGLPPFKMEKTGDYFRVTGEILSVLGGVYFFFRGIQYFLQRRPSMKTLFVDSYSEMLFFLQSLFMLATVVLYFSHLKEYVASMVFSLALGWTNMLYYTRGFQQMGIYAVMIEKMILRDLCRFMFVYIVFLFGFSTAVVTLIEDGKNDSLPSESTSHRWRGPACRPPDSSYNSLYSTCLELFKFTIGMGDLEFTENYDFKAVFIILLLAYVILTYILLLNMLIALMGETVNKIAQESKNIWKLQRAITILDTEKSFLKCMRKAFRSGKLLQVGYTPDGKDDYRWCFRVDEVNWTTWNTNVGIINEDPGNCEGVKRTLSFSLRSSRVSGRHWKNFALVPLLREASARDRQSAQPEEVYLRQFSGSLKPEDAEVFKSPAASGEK
Sequence of Transient receptor potential cation channel subfamily V member 1 (Rattus norvegicus, UniProt O35433) (O35433 whole entry): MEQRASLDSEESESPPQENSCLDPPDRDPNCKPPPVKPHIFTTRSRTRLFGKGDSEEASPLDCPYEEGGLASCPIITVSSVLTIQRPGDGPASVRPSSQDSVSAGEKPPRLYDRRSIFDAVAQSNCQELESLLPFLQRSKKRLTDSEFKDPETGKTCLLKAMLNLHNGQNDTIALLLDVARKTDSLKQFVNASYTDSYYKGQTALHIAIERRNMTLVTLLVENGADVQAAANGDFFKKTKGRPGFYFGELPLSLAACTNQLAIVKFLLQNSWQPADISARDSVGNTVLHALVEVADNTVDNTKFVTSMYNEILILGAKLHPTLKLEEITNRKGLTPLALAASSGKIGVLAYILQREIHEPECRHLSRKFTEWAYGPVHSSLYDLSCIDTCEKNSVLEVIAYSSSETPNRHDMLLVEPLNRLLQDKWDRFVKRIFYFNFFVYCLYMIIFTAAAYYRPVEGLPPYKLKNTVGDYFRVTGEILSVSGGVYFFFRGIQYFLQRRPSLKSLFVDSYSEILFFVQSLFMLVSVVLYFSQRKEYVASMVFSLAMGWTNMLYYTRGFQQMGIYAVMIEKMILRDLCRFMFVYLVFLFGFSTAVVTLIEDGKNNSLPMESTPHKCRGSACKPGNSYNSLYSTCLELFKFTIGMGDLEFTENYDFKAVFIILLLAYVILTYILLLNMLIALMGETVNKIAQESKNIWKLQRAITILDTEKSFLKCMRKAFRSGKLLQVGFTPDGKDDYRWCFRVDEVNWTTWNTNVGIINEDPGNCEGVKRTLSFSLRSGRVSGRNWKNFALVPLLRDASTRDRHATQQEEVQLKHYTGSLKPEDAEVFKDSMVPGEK

SMILES	IC50 [2] [µM]	solubility at 4 h [3] [µg/mL]	other results
O=C(Nc1ccccc1Br)N[C@@H]1CCN(c2ccc(C(F)(F)F)cn2)C1 [SB-705498]	–	–	IC50 [1]: 0.032 µM
FC(F)(F)c1ccc(Nc2ncnc3nc(-c4ncccc4C(F)(F)F)ccc23)cc1	0.00083	9 (≈ 20.7 µM)	–
FC(F)(F)c1ccc(Nc2cnnc3cc(-c4ncccc4C(F)(F)F)ccc23)nc1	0.029	–	–
Cl.FC(F)(F)c1ccc(Nc2ncnc3cc(-c4ncccc4C(F)(F)F)ccc23)cn1	–	35	remaining at 10 min, 1 µM [4]: 100%; half-life [5]: 4 h; clearance [6]: 22 mL/min/kg; bioavailability [7]: 65%; Tmax [8]: 4.7 h; Vd [9]: 5.5 L/kg
FC(F)(F)c1ccc(Nc2ncnc3nc(-c4ncccc4C(F)(F)F)ncc23)cc1	0.665	4 (≈ 9.17 µM)	–
FC(F)(F)c1ccc(Nc2ncnc3cc(-c4ncccc4C(F)(F)F)ccc23)cc1 [NGD-8243]	–	16 (≈ 36.8 µM)	remaining at 10 min, 1 µM [4]: 93%; Papp (MDR1): 11 ×10⁻⁶ cm/s; minimal effective dose (Rattus norvegicus): 0.1 mg/kg; half-life [10]: 8 h
FC(F)(F)c1ccc(Nc2ccnc3cc(-c4ncccc4C(F)(F)F)cnc23)nc1	0.308	38 (≈ 87.3 µM)	–
FC(F)(F)c1ccc(Nc2ccnc3nc(-c4ncccc4C(F)(F)F)cnc23)nc1	0.00023	8 (≈ 18.3 µM)	–
FC(F)(F)c1ccc(Nc2ccnc3cc(-c4ncccc4C(F)(F)F)ccc23)nc1	0.00165	34 (≈ 78.3 µM)	–
